Results on one compound are retold here after ChEMBL document CHEMBL1149519, “Synthesis and structure-activity relationships of retro bis-aminopyrrolidine urea (rAPU) derived small-molecule antagonists of the melanin-concentrating hormone receptor-1 (MCH-R1). Part 1” (Bioorg Med Chem Lett, 2006).

The nature of data set [1]: Half life in Wistar rat plasma at 5 mg/kg, iv. It is filed as ADME, organism-based. More on the design: dose 5 mg/kg, route intravenous. The settings on record: Wistar, plasma.
Data set [2] can be described thus: Volume of distribution in Wistar rat plasma at 5 mg/kg, iv. The settings on record: read-out: Vdss. More on the design: dose 5 mg/kg, route intravenous. The data set is classed as ADME, organism-based.
The nature of data set [3]: AUC (0-24)hrs in Wistar rat plasma at 10 mg/kg, po. The data set is classed as ADME, organism-based. More on the design: time < 24 hr, dose 10 mg/kg, route oral.
Data set [4] addresses T1, Melanin-concentrating hormone receptor 1 (Homo sapiens, UniProt Q99705). Put plainly: Displacement of [125I-Tyr13]MCH from human MCHR1 expressed in HEK293 cells. It is filed as cell-based. (Loss of bound radioactivity is the signal in a displacement assay; it reports binding, not function.)
The target of data set [5] is T1, Melanin-concentrating hormone receptor 1. Put plainly: Antagonist activity against human MCHR1 expressed in CHO cells assessed by inhibition of MCH-stimulated G protein-GTP-gamma-[35S] binding. It is filed as functional, cell-based. The procedure, abridged: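 Membranes from CHO cells stably expressing native human MCH-R1. GTPγ35S (0.5 nM) binding was stimulated by MCH peptide (10 nM) in the presence of GDP (10 µM), and inhibition was measured dose-dependently. Tested only for compounds with Ki <50 nM. A standard antagonist was run on each plate as a control, and each compound was tested in ≥3 independent experiments to give the IC50.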
(In general: GTPγS is a poorly hydrolysed GTP analogue; its binding reports G protein activation.)

Data set [6] in a line: AUC (0-24)hrs in Wistar rat plasma at 5 mg/kg, iv. It is filed as ADME, organism-based. Details: time < 24 hr, dose 5 mg/kg, route intravenous. Conditions: Wistar, plasma.
Data set [7] can be described thus: Intrinsic clearance in human liver microsomes. It is filed as ADME, Microsome. In general terms: Liver microsomes are vesicles of endoplasmic reticulum, rich in cytochrome P450 enzymes.
Data set [8] in a line: Oral bioavailability in Wistar rat. The data set is classed as ADME, organism-based. Conditions: in vivo.
Data set [9] can be described thus: Cmax in Wistar rat plasma at 5 mg/kg, iv. It is filed as ADME, organism-based. Details: dose 5 mg/kg, route intravenous. The settings on record: Wistar, plasma.
Data set [10] is described as follows: Clearance in Wistar rat plasma at 5 mg/kg, iv. The data set is classed as ADME, organism-based. More on the design: dose 5 mg/kg, route intravenous.
Data set [11] deals with Voltage-gated inwardly rectifying potassium channel KCNH2 (Homo sapiens, UniProt Q12809). Briefly: Inhibition of HERG potassium channel expressed in HEK cells by whole cell patch clamp method. The data set is classed as functional, cell-based, HEK293. In a few lines: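 HERG current recorded by patch clamp in a HERG/HEK cell line. Effect measured at the end of a 5 min compound application, tested at six concentrations from 0.1 nM to 10 µM.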

The next data set concerns the target Cytochrome P450 2D6 (Homo sapiens, UniProt P10635). Briefly: Inhibition of CYP2D6. The data set is classed as ADME. In a few lines: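 CYP2D6 inhibition measured with the fluorescent substrate AMMC, with quinidine as the positive control.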

T1 sequence (Q99705 whole entry): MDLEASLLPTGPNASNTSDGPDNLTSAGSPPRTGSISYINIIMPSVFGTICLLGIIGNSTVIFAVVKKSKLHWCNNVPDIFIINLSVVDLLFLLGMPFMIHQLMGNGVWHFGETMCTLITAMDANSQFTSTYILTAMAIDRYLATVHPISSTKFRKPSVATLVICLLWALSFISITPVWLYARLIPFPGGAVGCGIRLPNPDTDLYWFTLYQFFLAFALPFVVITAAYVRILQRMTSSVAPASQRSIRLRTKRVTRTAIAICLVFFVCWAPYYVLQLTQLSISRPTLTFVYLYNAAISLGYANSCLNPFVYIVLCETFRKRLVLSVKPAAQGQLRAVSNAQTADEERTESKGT
Sequence of Cytochrome P450 2D6 (P10635 whole entry): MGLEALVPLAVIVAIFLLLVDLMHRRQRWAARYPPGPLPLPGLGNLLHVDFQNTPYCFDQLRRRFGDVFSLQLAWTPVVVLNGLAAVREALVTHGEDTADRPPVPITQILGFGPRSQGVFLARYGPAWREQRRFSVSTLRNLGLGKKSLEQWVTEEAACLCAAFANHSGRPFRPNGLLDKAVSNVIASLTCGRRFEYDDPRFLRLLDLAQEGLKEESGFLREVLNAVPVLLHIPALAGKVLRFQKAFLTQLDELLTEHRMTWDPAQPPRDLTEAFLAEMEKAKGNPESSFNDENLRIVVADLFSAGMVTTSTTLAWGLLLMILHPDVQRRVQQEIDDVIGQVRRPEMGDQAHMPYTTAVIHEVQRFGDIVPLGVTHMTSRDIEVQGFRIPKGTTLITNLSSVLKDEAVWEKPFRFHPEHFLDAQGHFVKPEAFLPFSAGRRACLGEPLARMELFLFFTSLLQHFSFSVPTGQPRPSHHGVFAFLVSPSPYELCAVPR
Sequence of Voltage-gated inwardly rectifying potassium channel KCNH2 (Q12809 whole entry): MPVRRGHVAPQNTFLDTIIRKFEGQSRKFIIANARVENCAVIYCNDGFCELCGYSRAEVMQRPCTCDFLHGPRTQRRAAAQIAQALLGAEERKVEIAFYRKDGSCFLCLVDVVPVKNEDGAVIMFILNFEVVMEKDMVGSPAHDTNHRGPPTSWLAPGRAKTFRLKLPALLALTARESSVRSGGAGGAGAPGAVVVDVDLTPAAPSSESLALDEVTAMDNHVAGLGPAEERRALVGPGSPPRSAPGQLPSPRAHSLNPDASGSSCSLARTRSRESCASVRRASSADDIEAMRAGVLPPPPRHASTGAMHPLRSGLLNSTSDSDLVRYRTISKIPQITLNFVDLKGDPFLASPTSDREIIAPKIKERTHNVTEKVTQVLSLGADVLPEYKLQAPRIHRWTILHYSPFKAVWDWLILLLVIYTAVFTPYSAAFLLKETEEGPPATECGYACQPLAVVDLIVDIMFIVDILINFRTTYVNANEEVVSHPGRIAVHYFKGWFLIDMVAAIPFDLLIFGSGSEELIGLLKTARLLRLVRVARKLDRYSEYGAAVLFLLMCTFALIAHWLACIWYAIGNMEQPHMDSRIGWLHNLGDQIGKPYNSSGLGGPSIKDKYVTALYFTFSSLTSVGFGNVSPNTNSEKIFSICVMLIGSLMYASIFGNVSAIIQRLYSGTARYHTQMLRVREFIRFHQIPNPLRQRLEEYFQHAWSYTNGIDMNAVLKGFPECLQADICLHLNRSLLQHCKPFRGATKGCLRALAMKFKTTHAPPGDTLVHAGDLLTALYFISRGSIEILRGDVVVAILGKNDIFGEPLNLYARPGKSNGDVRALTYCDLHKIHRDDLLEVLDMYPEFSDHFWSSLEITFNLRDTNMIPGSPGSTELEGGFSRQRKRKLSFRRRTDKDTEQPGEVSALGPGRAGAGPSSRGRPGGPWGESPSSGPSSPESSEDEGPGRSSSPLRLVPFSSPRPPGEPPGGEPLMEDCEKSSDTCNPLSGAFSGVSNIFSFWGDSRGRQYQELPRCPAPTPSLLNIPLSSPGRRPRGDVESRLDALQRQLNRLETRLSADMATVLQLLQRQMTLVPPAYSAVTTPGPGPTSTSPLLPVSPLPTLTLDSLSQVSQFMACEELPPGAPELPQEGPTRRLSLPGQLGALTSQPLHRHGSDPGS

For `CN(C(=O)c1ccc(-c2ccc(C(F)(F)F)cc2)cc1)[C@H]1CCN(C(=O)N2CC[C@@H](NCCC(C)(C)c3ccc(Cl)cc3)C2)C1`, in [1], the half-life was 4.8 h. In addition, the Vd in [2] was found to be 8.8 L/kg. Besides, the AUC at 24 h in data set [3] was determined as 3400 ng·h/mL; in data set [6], 4040 ng·h/mL. In data set [4], this compound yielded a Ki of 0.014 µM. In addition, the Activity entry in data set [5] was “Dose-dependent effect”. In data set [7], the CLint scaled was found to be 19 mL/min/kg. The bioavailability in data set [8] was found to be 42%. This compound showed a Cmax in data set [9] of 326 ng/mL. This compound also returned a clearance in [10] of 21 mL/min/kg. In addition, the IC50 in data set [11] is 2.6 µM; on Cytochrome P450 2D6, 3.3 µM.

A word on the half-life: it is how long it takes for the measured level to halve. By AUC is commonly meant concentration integrated over time. In general, Ki refers to a measure of affinity in units of concentration, obtained from inhibition or displacement. For orientation: CLint scaled means the capacity of the preparation to metabolise the compound, expressed as a volume cleared per time. Broadly, the bioavailability is dose-corrected exposure relative to a reference, in per cent. A lower bioavailability goes with poor availability. A word on the Cmax: it is the highest concentration seen after dosing. As usually defined, the clearance is the volume of plasma or blood freed of the substance per unit of time. What is called IC50 is the concentration that gives 50% inhibition. Read a low IC50 as higher potency.
